The values below come from ChEMBL document CHEMBL1124769, “Retinobenzoic acids. 5. Retinoidal activities of compounds having a trimethylsilyl or trimethylgermyl group(s) in human promyelocytic leukemia cells HL-60” (1990).

In test [1] the test system is HL-60. Put plainly: Ability to induce differentiation of human promyelocytic leukemia cell line HL-60 to mature granulocytes. To be noted: for EC50: read-out: ED50 (the source's name). It is filed as functional. The gist of the method:
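HL-60 cells in RPMI1640 with 5% FCS, penicillin G and streptomycin, at 37 °C in 5% CO2. Seeded at ~8 × 10^4 cells/mL and exposed 4 days to compound from a 0.2 mM ethanol stock (final ethanol <0.5%, ethanol-only controls). Read by Wright-Giemsa differential counts and NBT reduction (0.2% NBT plus TPA, 20 min, 37 °C), ≥200 cells each. ED50 from NBT data (van der Waerden method).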

The test system of test [2] is HL-60. The test can be described thus: Relative activity against human promyelocytic leukemia HL-60 cells. It counts as functional. The gist of the method:
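Relative activity was computed as ED50 of retinoic acid ÷ ED50 of test compound × 100. Both ED50s came from concurrent 4-day HL-60 NBT-reduction differentiation assays spanning 5 orders of magnitude in concentration, each run at least twice. Values are representative ones or means.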

For the compound `CC(C)c1cccc(NC(=O)c2ccc(C(=O)O)cc2)c1`, the EC50 in test [1] was 680 nM. “N-(3,5-Bis-trimethylgermanyl-phenyl)-terephthalamic acid (Am55G)” registered a Relative activity in test [2] of 15. In addition, in test [1], the ED50 amounted to 42 nM. Turning to `CC(C)(C)c1ccc(C(=O)/C=C/c2ccc(C(=O)O)cc2)cc1`, in test [2], the Relative activity amounted to 3.9. `C[Si](C)(C)c1cccc(C(=O)/C=C/c2ccc(C(=O)O)cc2)c1`: the Relative activity in test [2] amounted to 1.8. Also, in test [1], the EC50 stood at 44 nM.

As to “4-[3-Oxo-3-(3-trimethylgermanyl-phenyl)-propenyl]-benzoic acid (Ch60G)”, the Relative activity in test [2] was determined as 4.5. In addition, the ED50 in test [1] was 40 nM. As for `CC1(C)CCC(C)(C)c2cc(NC(=O)c3ccc(C(=O)O)cc3)ccc21` [TAMIBAROTENE], the EC50 in test [1] came out at 0.79 nM.

Compound `CC(C)(C)c1cc(C(=O)Nc2ccc(C(=O)O)cc2)cc(C(C)(C)C)c1` came in with a Relative activity in test [2] of 5.6. In addition, the EC50 in test [1] was determined as 48 nM. “4-[3-(2,5-Bis-trimethylgermanyl-phenyl)-3-oxo-propenyl]-benzoic acid (Ch55G)” yielded a Relative activity in test [2] of 1000. The compound further registered an ED50 in test [1] of 0.21 nM. For the compound `C[Si](C)(C)c1cc(NC(=O)c2ccc(C(=O)O)cc2)cc([Si](C)(C)C)c1`, the Relative activity in test [2] turned out to be 13. In addition, in test [1], the EC50 came to 30 nM.

In turn, `CC(C)(C)c1cccc(NC(=O)c2ccc(C(=O)O)cc2)c1` returned a Relative activity in test [2] of 0.32. For the same compound, the EC50 in test [1] was determined as 700 nM. `CC(C)(C)c1cccc(C(=O)/C=C/c2ccc(C(=O)O)cc2)c1` showed a Relative activity in test [2] of 0.81. Moreover, the EC50 in test [1] came to 160 nM. In turn, `C[Si](C)(C)c1cccc(NC(=O)c2ccc(C(=O)O)cc2)c1` displayed a Relative activity in test [2] of 2.4. In test [1], the EC50 was 85 nM.

On to `CC(C)(C)c1cc(C(=O)/C=C/c2ccc(C(=O)O)cc2)cc(C(C)(C)C)c1`, for which the Relative activity in test [2] is 640.

As for `CC(C)(C)c1cc(NC(=O)c2ccc(C(=O)O)cc2)cc(C(C)(C)C)c1`, in test [2], the Relative activity was 15. In addition, the EC50 in test [1] amounted to 36 nM. `CCc1ccc(C(=O)/C=C/c2ccc(C(=O)O)cc2)cc1CC`: in test [1], the EC50 was 170 nM. `C[Si](C)(C)c1cc(C(=O)/C=C/c2ccc(C(=O)O)cc2)cc([Si](C)(C)C)c1` had a Relative activity in test [2] of 860. In addition, the EC50 in test [1] turned out to be 0.14 nM. For the compound `CC(C)(C)c1cccc(/C=C/c2ccc(C(=O)O)cc2)c1`, the Relative activity in test [2] was 13.

In turn, `CC1=C(/C=C/C(C)=C/C=C/C(C)=C/C(=O)O)C(C)(C)CCC1` [TRETINOIN] yielded a Relative activity in test [2] of 100. Moreover, the EC50 in test [1] worked out at 2.4 nM. Consider `C[Si](C)(C)c1cc(C(=O)Nc2ccc(C(=O)O)cc2)cc([Si](C)(C)C)c1` [AMSILAROTENE], for which, in test [2], the Relative activity stood at 52.7. Also, the EC50 in test [1] stood at 9.2 nM.

In turn, `C[Si](C)(C)c1cccc(/C=C/c2ccc(C(=O)O)cc2)c1` had a Relative activity in test [2] of 85. Further, the EC50 in test [1] was determined as 1 nM.
